Results published in PMC7704867 (Biochimica et biophysica acta. Biomembranes, 2020).
Ends that are not written are not given here. Peptide text beside a SMILES is read from it. * marks the point of attachment. DOTA = O=C(O)CN1CCN(CC(=O)O)CCN(CC(=O)*)CCN(CC(=O)O)CC1

B1: Ac-SW-TS/EE (peptide)
peptide: Ac-CFLHFGKEGESGPLQ
B2: Ac-SW-F/A (peptide)
peptide: Ac-CFLHAGKTGSSGPLQ
B3: Ac-SW, CEACAM1 short form 15 amino acid peptide (peptide)
peptide: Ac-CFLHFGKTGSSGPLQ
B4: Y-DOTA-SW (peptide)
peptide: {DOTA}-GFLHFGKTGSSGPLQ
modifications: also: N-terminal DOTA chelated with Y3+
B5: Ac-SW-S/E (peptide)
peptide: Ac-CFLHFGKTGESGPLQ
B6: Ac-SW-T/E (peptide)
peptide: Ac-CFLHFGKEGSSGPLQ
B7: Ac-LW, CEACAM1 long form 15 amino acid peptide (peptide)
peptide: Ac-CFLHFGKTGRASDQR

What follows are molecules tested against 15N-S100A10-AnxA2Nter fusion protein (Homo sapiens, UniProt P60903) (assay: not given). Details: not given.
Assay type: binding

Row | Kd [µM] | Molecule
1 | 3530 ± 1200 | CC(=O)N[C@@H](CS)C(=O)N[C@@H](Cc1ccccc1)C(=O)N[C@@H](CC(C)C)C(=O)N[C@@H](Cc1c[nH]cn1)C(=O)N[C@@H](Cc1ccccc1)C(=O)NCC(=O)N[C@@H](CCCCN)C(=O)N[C@@H](CCC(=O)O)C(=O)NCC(=O)N[C@@H](CCC(=O)O)C(=O)N[C@@H](CO)C(=O)NCC(=O)N1CCC[C@H]1C(=O)N[C@@H](CC(C)C)C(=O)N[C@@H](CCC(N)=O)C(=O)O [Ac-SW-TS/EE] (Ac-CFLHFGKEGESGPLQ-OH)
2 | 1580 ± 200 | CC(=O)N[C@@H](CS)C(=O)N[C@@H](Cc1ccccc1)C(=O)N[C@@H](CC(C)C)C(=O)N[C@@H](Cc1c[nH]cn1)C(=O)N[C@@H](Cc1ccccc1)C(=O)NCC(=O)N[C@@H](CCCCN)C(=O)N[C@H](C(=O)NCC(=O)N[C@@H](CCC(=O)O)C(=O)N[C@@H](CO)C(=O)NCC(=O)N1CCC[C@H]1C(=O)N[C@@H](CC(C)C)C(=O)N[C@@H](CCC(N)=O)C(=O)O)[C@@H](C)O [Ac-SW-S/E] (Ac-CFLHFGKTGESGPLQ-OH)
3 | 2100 ± 810 | CC(=O)N[C@@H](CS)C(=O)N[C@@H](Cc1ccccc1)C(=O)N[C@@H](CC(C)C)C(=O)N[C@@H](Cc1c[nH]cn1)C(=O)N[C@@H](C)C(=O)NCC(=O)N[C@@H](CCCCN)C(=O)N[C@H](C(=O)NCC(=O)N[C@@H](CO)C(=O)N[C@@H](CO)C(=O)NCC(=O)N1CCC[C@H]1C(=O)N[C@@H](CC(C)C)C(=O)N[C@@H](CCC(N)=O)C(=O)O)[C@@H](C)O [Ac-SW-F/A] (Ac-CFLHAGKTGSSGPLQ-OH)
4 | 2330 ± 390 | CC(=O)N[C@@H](CS)C(=O)N[C@@H](Cc1ccccc1)C(=O)N[C@@H](CC(C)C)C(=O)N[C@@H](Cc1c[nH]cn1)C(=O)N[C@@H](Cc1ccccc1)C(=O)NCC(=O)N[C@@H](CCCCN)C(=O)N[C@@H](CCC(=O)O)C(=O)NCC(=O)N[C@@H](CO)C(=O)N[C@@H](CO)C(=O)NCC(=O)N1CCC[C@H]1C(=O)N[C@@H](CC(C)C)C(=O)N[C@@H](CCC(N)=O)C(=O)O [Ac-SW-T/E] (Ac-CFLHFGKEGSSGPLQ-OH)
5 | 880 ± 100 | CC(=O)N[C@@H](CS)C(=O)N[C@@H](Cc1ccccc1)C(=O)N[C@@H](CC(C)C)C(=O)N[C@@H](Cc1c[nH]cn1)C(=O)N[C@@H](Cc1ccccc1)C(=O)NCC(=O)N[C@@H](CCCCN)C(=O)N[C@H](C(=O)NCC(=O)N[C@@H](CO)C(=O)N[C@@H](CO)C(=O)NCC(=O)N1CCC[C@H]1C(=O)N[C@@H](CC(C)C)C(=O)N[C@@H](CCC(N)=O)C(=O)O)[C@@H](C)O [Ac-SW] (Ac-CFLHFGKTGSSGPLQ-OH)

The molecules below were run on AnxA2 (assay: not given). Details: 60 μM peptide, up to molar ratio 1:1, 1H-15N HSQC, 25°C, pH 5.5.
Assay type: binding, human
How it was run: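 Recombinant human AnxA2 (C-terminal thrombin site and His tag, expressed in E. coli C41(DE3)) titrated up to 1:1 molar ratio into uniformly 15N-labelled 12-residue CEACAM1-SF peptide (Trx-SMT3 fusion grown in M9/15NH4Cl, Ulp1-cleaved, HPLC-purified) at 60 μM. Buffer: 50 mM NaAc-d3, 2 mM DTT, 5% D2O. 1H-15N HSQC at 700 MHz with cryoprobe; chemical shift perturbations monitored.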

Row | Molecule | chemical shift perturbation of peptide on titration with AnxA2
6 | 453-HFGKTGSSGPLQ-464 [^15N-SW-12] | no chemical shift perturbation

What follows are molecules tested against Ac-^15N-F454G458G461-SW (assay: NMR titration). Details: not given.

Row | Kd [µM] | Molecule
7 | 460 | S100A10-AnxA2Nter fusion protein [S100A10(1–92)-ENLYFQGD linker-AnxA2 peptide (1–13)]

The molecules below were run against S100A10-AnxA2Nter fusion protein [S100A10(1–92)-ENLYFQGD linker-AnxA2 peptide (1–13)] (assay: NMR titration). Details: not given.

Row | Kd [µM] | Molecule
8 | 3530 | B1
9 | 2100 | B2
10 | 880 | B3
11 | 1070 | B4
12 | 1580 | B5
13 | 2330 | B6
14 | 1220 | B7

Same assay, conditions: scale: peptides per S100A10-AnxA2Nter fusion dimer

Row | stoichiometry N | Molecule
15 | 2 | B3
